Consider 17 compounds from ChEMBL document CHEMBL1136952, “Inhibition of staphyloxanthin virulence factor biosynthesis in Staphylococcus aureus: in vitro, in vivo, and crystallographic results” (J Med Chem, 2009).

The test system of experiment [1] is Staphylococcus aureus. The experiment in a line: Inhibition of staphyloxanthin biosynthesis in Staphylococcus aureus isolate Pig1 after 72 hrs by spectrophotometry. It is filed as functional, organism-based. As to conditions: isolate Pig1, PIG1, 72 h. Put shortly:
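Bacteria were grown in Todd-Hewitt broth with compound for 72 h, in duplicate. Cells were then centrifuged and washed twice in PBS. Pigment was extracted with MeOH and read by OD at 450 nm. IC50 came from a dose-response fit of the OD data.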

The subject of experiment [2] is NCI-H460. The experiment in a line: Cytotoxicity against human NCI-H460 cells after 4 days by MTT assay. The class given is cell-based. As to conditions: NCI-H460, 96 h. Put shortly:
(§1)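 Cell lines from the National Cancer Institute, grown in RPMI-1640 with 10% FBS and 2 mM L-glutamine at 37 °C, 5% CO2. Seeded 5000 cells/well with compound half-log serially diluted (0.316 mM to 0.1 pM). Incubated 4 days. Viability read by MTT. IC50 from dose-response fit of OD data.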

The target in experiment [3] is T1, Squalene synthase (Homo sapiens, UniProt P37268).
T1 sequence (P37268 whole entry): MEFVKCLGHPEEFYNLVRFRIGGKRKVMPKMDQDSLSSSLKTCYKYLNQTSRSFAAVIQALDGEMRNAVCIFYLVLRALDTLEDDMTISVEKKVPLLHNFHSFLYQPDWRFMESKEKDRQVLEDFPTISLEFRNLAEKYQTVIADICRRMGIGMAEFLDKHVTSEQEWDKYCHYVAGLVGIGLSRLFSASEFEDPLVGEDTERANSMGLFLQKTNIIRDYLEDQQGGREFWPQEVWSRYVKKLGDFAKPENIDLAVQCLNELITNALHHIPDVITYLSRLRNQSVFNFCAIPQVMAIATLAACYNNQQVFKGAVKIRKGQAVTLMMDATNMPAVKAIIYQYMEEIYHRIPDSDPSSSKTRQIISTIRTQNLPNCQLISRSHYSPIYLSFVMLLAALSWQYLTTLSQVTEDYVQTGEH
The experiment in a line: Inhibition of human recombinant squalene synthase expressed in Escherichia coli cells assessed as conversion of [3H]FPP to squalene by liquid scintillation.

Experiment [4] has as its system SF-268. The experiment in a line: Cytotoxicity against human SF268 cells after 4 days by MTT assay. It is filed as cell-based. As to conditions: SF-268, 96 h. Put shortly: as §1
In experiment [5] the test system is MCF7. Kind of experiment: Cytotoxicity against human MCF7 cells after 4 days by MTT assay. It is filed as cell-based. As to conditions: MCF7, 96 h. Put shortly: as §1
The target in experiment [6] is T2, 4,4'-diapophytoene synthase (Staphylococcus aureus, UniProt A9JQL9).
T2 sequence (A9JQL9 whole entry): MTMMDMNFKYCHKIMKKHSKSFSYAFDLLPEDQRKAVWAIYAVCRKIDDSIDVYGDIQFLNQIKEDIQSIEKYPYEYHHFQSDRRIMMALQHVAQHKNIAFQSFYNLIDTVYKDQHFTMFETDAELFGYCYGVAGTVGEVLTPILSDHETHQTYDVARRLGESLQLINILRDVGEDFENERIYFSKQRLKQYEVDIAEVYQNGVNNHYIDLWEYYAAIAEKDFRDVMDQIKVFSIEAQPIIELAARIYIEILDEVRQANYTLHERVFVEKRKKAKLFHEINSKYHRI
The experiment in a line: Inhibition of Staphylococcus aureus histidine tagged dehydrosqualene synthase expressed in Escherichia coli BL21 (DE3) cells by continuous spectrophotometric assay. Put shortly:
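His-tagged CrtM purified on Ni-NTA. Compounds were preincubated with 2 μg enzyme for 30 min at 20 °C. Phosphate release was followed continuously by a coupled spectrophotometric assay. IC50 came from a dose-response fit, and Ki was derived from IC50, substrate concentration and the CrtM kinetic constant.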

For the compound `CC(C)(C(=O)NCCCc1cccc(Oc2ccccc2)c1)P(=O)(O)O`, the IC50 in experiment [1] is above 500 µM; in experiment [2], above 300 µM; in experiment [3] it was 0.52 µM; in experiment [4], above 300 µM; in experiment [5] it was above 300 µM. The compound also registered a Ki in experiment [6] of 0.96 µM.
With `O=C(CCCCc1cccc(Oc2ccccc2)c1)CP(=O)(O)O`, the IC50 in experiment [1] stood at 28 µM; in experiment [2] it was 191 µM; in experiment [3], 20 µM; in experiment [5], 135 µM. The Ki in experiment [6] was above 7 µM.
With `O=C(CP(=O)(O)O)NCCCc1cccc(Oc2ccc(Cl)c(Cl)c2)c1`, the IC50 is 0.04 µM in experiment [1]; above 300 µM in experiment [2]; 0.74 µM in experiment [3]; above 300 µM in experiment [4]; above 300 µM in experiment [5]. Besides, the Ki in experiment [6] was 0.03 µM.
As for `O=C(CP(=O)([O-])[O-])NCCCc1cccc(Oc2ccccc2)c1.[K+].[K+]`, the IC50 is 0.008 µM in experiment [1]; above 300 µM in experiment [2]; 0.53 µM in experiment [3]; above 300 µM in experiment [4]; above 300 µM in experiment [5].
With `O=C(NO)C(CCCc1cccc(Oc2ccccc2)c1)P(=O)(O)O` (stereo not drawn), the half-maximal inhibitory concentration (IC50) is 4.2 µM in experiment [1]; above 300 µM in experiment [2]; 0.3 µM in experiment [3]; above 300 µM in experiment [4]; above 300 µM in experiment [5]. This compound displayed a Ki in experiment [6] of 4.1 µM.
On to `O=C(CP(=O)(O)O)NCCCCc1cccc(Oc2ccccc2)c1`, for which the IC50 in experiment [1] was 35 µM; in experiment [2], above 300 µM; in experiment [3], above 30 µM; in experiment [4] it was above 300 µM; in experiment [5] it was above 300 µM. In experiment [6], this compound had a Ki of 5.3 µM.
Consider `O=C(CP(=O)(O)O)OCCCc1cccc(Oc2ccccc2)c1`, for which the IC50 is above 500 µM in experiment [1], 86 µM in experiment [2], above 30 µM in experiment [3] and 69 µM in experiment [5]. This compound yielded an inhibition constant Ki in experiment [6] of 5.7 µM.
Take `O=C(CS(=O)(=O)O)NCCCc1cccc(Oc2ccccc2)c1`: the IC50 is 15 µM in experiment [1]; above 300 µM in experiment [2]; above 30 µM in experiment [3]; above 300 µM in experiment [4]; above 300 µM in experiment [5]. The compound also returned a Ki in experiment [6] of 0.81 µM.
As for `O=C(CP(=O)(O)O)N(O)CCCc1cccc(Oc2ccc(Cl)c(Cl)c2)c1`, the IC50 in experiment [1] is 0.042 µM; in experiment [2], above 300 µM; in experiment [3] it was 1.6 µM; in experiment [4], above 300 µM; in experiment [5], above 300 µM. Further, in experiment [6], the Ki came to 0.32 µM.
For `O=C(CP(=O)(O)O)N(O)CCCc1cccc(Oc2ccccc2)c1`, the IC50 in experiment [1] is 0.11 µM; in experiment [2], above 300 µM; in experiment [3], 30 µM; in experiment [4], above 300 µM; in experiment [5], above 300 µM. Besides, the Ki in experiment [6] came to 0.32 µM.
Regarding `CN(CCCc1cccc(Oc2ccccc2)c1)C(=O)CP(=O)(O)O`, the IC50 in experiment [1] was 8.6 µM; in experiment [2], above 300 µM; in experiment [3] it was 1 µM; in experiment [4], above 300 µM; in experiment [5] it was above 300 µM. For the same compound, the Ki in experiment [6] was 0.91 µM.
On to `O=C(CP(=O)(O)O)NCCCc1cccc(Oc2ccc(Cl)cc2)c1`, for which the IC50 in experiment [1] was 0.028 µM; in experiment [2] it was above 300 µM; in experiment [3] it was 1.1 µM; in experiment [4], above 300 µM; in experiment [5] it was above 300 µM. For the same compound, in experiment [6], the Ki came to 0.07 µM.
Turning to `O=C(CP(=O)(O)O)NCCCc1ccc(-c2ccccc2)cc1`, the IC50 is 5 µM in experiment [1]; above 300 µM in experiment [2]; above 30 µM in experiment [3]; above 300 µM in experiment [4]; above 300 µM in experiment [5]. This compound also gave a Ki in experiment [6] of 0.81 µM.
As for `O=P(O)(O)CS(=O)(=O)NCCCc1cccc(Oc2ccccc2)c1`, the IC50 in experiment [1] was above 500 µM; in experiment [2], above 300 µM; in experiment [3] it was above 30 µM; in experiment [4] it was above 300 µM; in experiment [5] it was above 300 µM. This compound also had a Ki in experiment [6] above 7 µM.
As to `O=C(O)CC(=O)NCCCc1cccc(Oc2ccccc2)c1`, the IC50 in experiment [1] was 200 µM; in experiment [2], 306 µM; in experiment [3], above 30 µM; in experiment [4], 306 µM; in experiment [5], 283 µM. Further, the Ki in experiment [6] was above 7 µM.
As to `O=C(CP(=O)(O)O)NCCc1cccc(Oc2ccccc2)c1`, the 50% inhibitory concentration (IC50) is 3 µM in experiment [1]; above 300 µM in experiment [2]; 6.2 µM in experiment [3]; above 300 µM in experiment [4]; above 300 µM in experiment [5]. Further, in experiment [6], the Ki was 1.5 µM.
Regarding `Cc1ccc(-c2ccc(CCCN(O)C(=O)CP(=O)(O)O)cc2)cc1`, the IC50 is 4.1 µM in experiment [1], 284 µM in experiment [2], above 30 µM in experiment [3] and 266 µM in experiment [5]. Besides, the Ki in experiment [6] is above 7 µM.
